Results: ChEMBL document CHEMBL4334446, “Evaluating the effects of fluorine on biological properties and metabolic stability of some antitubulin 3-substituted 7-phenyl-pyrroloquinolinones” (Eur J Med Chem, 2019)

Legend:
HT-29 = assay: Growth inhibition of human HT-29 cells incubated for 72 hrs by MTT assay; type: functional; details: HT-29, 72 h
A-375 = assay: Growth inhibition of human A375 cells incubated for 72 hrs by MTT assay; type: functional; details: A-375, 72 h
A2058 = assay: Growth inhibition of human A2058 cells incubated for 72 hrs by MTT assay; type: functional; details: A2058, 72 h
[1] = Growth inhibition of human DND41 cells incubated for 72 hrs by MTT assay; type: functional; details: DND41, 72 h
Procedure, shortened: (§1)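 Leukemia lines were grown in RPMI-1640; the CEM^Vbl-100 medium also contained 100 ng/mL vinblastine. Cells were seeded at 8 × 10³ per well and left 18 h at 37 °C, 5% CO2. Medium was then replaced with fresh medium holding graded compound concentrations (DMSO stocks), in triplicate, for 72 h. Viability was read by MTT, and GI50 = concentration inhibiting proliferation 50%.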

RS4-11 = assay: Growth inhibition of human RS4:11 cells incubated for 72 hrs by MTT assay; type: functional; details: RS4-11, 72 h; procedure, shortened: as §1
MDA-MB-468 = assay: Growth inhibition of human MDA-MB-468 cells incubated for 72 hrs by MTT assay; type: functional; details: MDA-MB-468, 72 h
HL-60 = assay: Growth inhibition of human HL60 cells incubated for 72 hrs by MTT assay; type: functional; details: HL-60, 72 h; procedure, shortened: as §1
HeLa = assay: Growth inhibition of human HeLa cells incubated for 72 hrs by MTT assay; type: functional
MDA-MB-231 = assay: Growth inhibition of human MDA-MB-231 cells incubated for 72 hrs by MTT assay; type: functional; details: MDA-MB-231, 72 h
Jurkat = assay: Growth inhibition of human Jurkat cells incubated for 72 hrs by MTT assay; type: functional; procedure, shortened: as §1
MCF7 = assay: Growth inhibition of human MCF7 cells incubated for 72 hrs by MTT assay; type: functional; details: MCF7, 72 h
B16-BL6 [2] = assay: Growth inhibition of mouse B16-BL6 cells incubated for 72 hrs by MTT assay; type: functional; details: B16-BL6, 72 h
[3] = Metabolic stability in human liver microsomes assessed as parent compound decline at 10 uM incubated for 60 mins in absence of NADPH by HPLC analysis; type: ADME, Microsome; details: read-out: Drug degradation
Procedure, shortened: (§2)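 Compound (10 µM) was incubated 0 or 60 min at 37 °C with pooled HLMs (1 mg/mL), with or without 1 mM NADPH, or in buffer only (0.1 M KH2PO4 pH 7.4). Reactions were stopped with ice-cold acetonitrile. Remaining parent was measured by HPLC-fluorescence relative to 0 min; mean ± SD, n = 3.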

[4] = Selectivity ratio of GI50 for PHA-stimulated human PBL cells to GI50 for human CEM cells incubated for 72 hrs by MTT assay
Procedure, shortened: (§3)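 Leukemia cells (CEM, DND-41, Jurkat) were grown in RPMI-1640 at 8×10³ cells/well and left 18 h. Donor PBL were gradient-separated, held overnight, and non-adherent cells set at 5×10^5 cells/mL with 2.5 µg/mL PHA. Both were exposed 72 h at 37 °C to graded compound concentrations, read by MTT. The ratio is PBL GI50 over leukemia GI50.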

[5] = Selectivity ratio of GI50 for PHA-stimulated human PBL cells to GI50 for human DND41 cells incubated for 72 hrs by MTT assay; procedure, shortened: as §3
B16-BL6 [6] = assay: Antitumour activity against mouse B16-BL6 cells allografted in C57BL/6 mouse assessed as reduction in tumor mass at 7.5 mg/kg, ip administrated every other day relative to control; type: functional
Procedure, shortened: (§4)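 Male C57BL/6 mice (six weeks old) got 2.5×10^5 BL6-B16 murine melanoma cells s.c. in the dorsolateral flank, in PBS. Once tumors were measurable (about 100 mm³), mice were randomized and given drug i.p. every other day in 50 µL DMSO. Vehicle (DMSO) group served as control. Tumor volume = (D × d²)/2; tumor weight taken at end. 5 animals per group, mean ± SEM.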

[7] = Selectivity ratio of GI50 for human PBL cells to GI50 for human Jurkat cells incubated for 72 hrs by MTT assay
Procedure, shortened: as §3, with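 “overnight in RPMI-1640/10% FBS,” for “overnight,”, “without PHA (resting).” for “with 2.5 µg/mL PHA.”, “h” for “h at 37 °C”, “graded” for “graded compound”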

CCRF-CEM = assay: Growth inhibition of human CEM cells incubated for 72 hrs by MTT assay; type: functional; procedure, shortened: as §1
[8] = Growth inhibition of multidrug-resistant human CEM/VBL100 cells incubated for 72 hrs by MTT assay; type: functional; details: CEM/VBL100, 72 h; procedure, shortened: as §1
Tubulin = Tubulin (Bos taurus, UniProt Q6B856+Q862L2+Q862F3); assay: Inhibition of bovine brain tubulin polymerization preincubated for 15 mins followed by GTP addition and measured for 20 mins by turbidimetry-based spectrophotometric method
Procedure, shortened: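 Bovine brain tubulin (10 µM) was preincubated with varying compound concentrations in 0.8 M monosodium glutamate, pH 6.6, for 15 min at 30 °C, then cooled to 0 °C. GTP was added to 0.4 mM final and the mix warmed to 30 °C. Turbidity was followed at 350 nm. IC50 = concentration inhibiting extent of assembly 50% after 20 min.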

[9] = Selectivity ratio of GI50 for human PBL cells to GI50 for human DND41 cells incubated for 72 hrs by MTT assay
Procedure, shortened: as §3, with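 “overnight in RPMI-1640/10% FBS,” for “overnight,”, “without PHA (resting).” for “with 2.5 µg/mL PHA.”, “h” for “h at 37 °C”, “graded” for “graded compound”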

[10] = Growth inhibition of PHA-stimulated human PBL cells incubated for 72 hrs by MTT assay; type: cell-based; details: PHA-stimulated PBL cells (peripheral blood lymphocytes)
Procedure, shortened: (§5)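 PBL from healthy donors were isolated on a Lymphoprep gradient, held overnight in RPMI-1640 with 10% FBS, and the non-adherent cells resuspended at 5 × 10^5 cells/mL. Proliferating cultures got 2.5 µg/mL PHA; resting cultures got none. Compound was added at several concentrations for 72 h and viability read by MTT. GI50 reported as mean ± SEM of three experiments.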

Tubulin (Bos taurus) = Tubulin (Bos taurus) (UniProt Q6B856+Q862L2+Q862F3); assay: Inhibition of [3H]colchicine binding to bovine brain tubulin at 5 uM relative to control
Procedure, shortened: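 Bovine brain tubulin at 1 µM was incubated with 5 µM [3H]colchicine and the test compound at 5 µM. Inhibition of colchicine binding was measured relative to a control.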

[11] = Growth inhibition of human PBL cells incubated for 72 hrs by MTT assay; type: cell-based; details: PBL cells (peripheral blood lymphocytes); procedure, shortened: as §5
[12] = Metabolic stability in human liver microsomes assessed as parent compound decline at 10 uM incubated for 60 mins in presence of NADPH by HPLC analysis; type: ADME, Microsome; details: read-out: Drug degradation; procedure, shortened: as §2
[13] = Selectivity ratio of GI50 for human PBL cells to GI50 for human CEM cells incubated for 72 hrs by MTT assay; type: functional
Procedure, shortened: as §3, with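 “overnight in RPMI-1640/10% FBS,” for “overnight,”, “without PHA (resting).” for “with 2.5 µg/mL PHA.”, “h” for “h at 37 °C”, “graded” for “graded compound”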

[14] = Toxicity in C57BL/6 mouse allografted with mouse B16-BL6 cells assessed as change in body weight at 3 to 7.5 mg/kg, ip administrated every other day; type: organism-based; details: in vivo
Procedure, shortened: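 Male six-week-old C57BL/6 mice were given BL6-B16 murine melanoma cells subcutaneously in the dorsolateral flank in PBS. Once tumours reached about 100 mm³, mice were randomised and dosed intraperitoneally every other day with 3.0 or 7.5 mg/kg in DMSO, or vehicle alone. Body weight change was followed; 5 animals per group, mean ± SEM.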

[15] = Selectivity ratio of GI50 for PHA-stimulated human PBL cells to GI50 for human Jurkat cells incubated for 72 hrs by MTT assay; procedure, shortened: as §3
B16-BL6 [16] = assay: Antitumour activity against mouse B16-BL6 cells allografted in C57BL/6 mouse assessed as reduction in tumor mass at 3 mg/kg, ip administrated every other day relative to control; type: functional; procedure, shortened: as §4
[17] = Time-dependent metabolic stability in human liver microsomes at 10 uM incubated for 30 mins in presence of NADPH by HPLC analysis; type: ADME, Microsome; details: 0.5 h
Procedure, shortened: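 Pooled mixed-gender HLMs (0.5 mg/mL) plus 1 mM NADPH in 0.1 M KH₂PO₄ pH 7.4, compound 10 μM final, 37 °C. Reaction started with microsomes after 3-min equilibration. Stopped with ice-cold acetonitrile at 0, 2, 5, 15, 30 min, then HPLC-fluorescence of supernatant. Percent remaining vs 0 min (mean ± SD, n = 3). Half-life = 0.693/k from linear regression of Ln % remaining vs time.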

[18] = Metabolic stability in human liver microsomes at 10 uM incubated for 15 mins in presence of NADPH and non-selective CYP inhibitor quercetin by HPLC analysis; type: ADME, Microsome; details: 0.25 h
Procedure, shortened: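 Compound (10 µM) was incubated 0 and 15 min at 37 °C with pooled HLMs and 1 mM NADPH in 0.1 M KH2PO4 pH 7.4, with or without 100 µM quercetin. Parent remaining was measured by HPLC-fluorescence relative to 0 min; mean ± SD, n = 3.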

[19] = Metabolic stability in human liver microsomes assessed as half life at 10 uM incubated for 30 mins in presence of NADPH by HPLC analysis; type: ADME, Microsome
Procedure, shortened: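 Compound (10 µM) was incubated at 37 °C with 0.5 mg/mL pooled HLMs and 1 mM NADPH in 0.1 M KH2PO4 pH 7.4, sampled at 0, 2, 5, 15 and 30 min. Controls without NADPH, or buffer only, ran 0 and 30 min. Parent was quantified by HPLC-fluorescence as % of the 0 min level, n = 3. t1/2 = 0.693/k, with k from regression of ln % remaining versus time.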

[20] = Stability in phosphate buffer at pH 7.4 at 10 uM incubated for 30 mins by HPLC analysis; type: physicochemical; details: pH 7.4, 0.5 h
Procedure, shortened: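 No microsomes or NADPH: compound (10 μM final) held in 0.1 M KH₂PO₄ pH 7.4 at 37 °C. Samples taken at 0 and 30 min, quenched with ice-cold acetonitrile, centrifuged, analysed by HPLC with fluorescence detection. Percent parent remaining relative to 0 min; mean ± SD, n = 3.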

[21] = Metabolic stability in human liver microsomes at 10 uM incubated for 30 mins in phosphate buffer at pH 7.4 by HPLC analysis; type: ADME, Microsome; details: pH 7.4, 0.5 h
Procedure, shortened: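 Test compound (10 μM, final) incubated at 37 °C with pooled mixed-gender HLMs (0.5 mg/mL) in 0.1 M KH₂PO₄ pH 7.4 without NADPH. Sampled at 0 and 30 min, quenched with ice-cold acetonitrile, centrifuged, supernatant analysed by HPLC with fluorescence detection (ex 344/em 493 nm). Percent remaining calculated from peak area relative to 0 min; mean ± SD, n = 3.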

Structure (SMILES)	GI50 (HT-29) [µM]	GI50 (A-375) [µM]	GI50 (A2058) [µM]	GI50 [1] [µM]	GI50 (RS4-11) [µM]	GI50 (MDA-MB-468) [µM]	GI50 (HL-60) [µM]	GI50 (HeLa) [µM]	GI50 (MDA-MB-231) [µM]	GI50 (Jurkat) [µM]	GI50 (MCF7) [µM]	IC50 (Tubulin) [µM]	inhibition (Tubulin (Bos taurus)) [%]	other results
O=C(Oc1cc(-c2ccccc2)nc2ccc3[nH]ccc3c12)c1ccccc1F	0.216	2.55	1.49	2.43	0.697	1.32	2.31	0.501	5.59	0.324	3.46			
O=C(c1ccccc1)n1ccc2c3c(=O)cc(-c4cccc(F)c4)[nH]c3ccc21	0.402			0.0102	0.056	0.871	0.0151	0.0133	0.454	0.0324	0.103	0.38	70	GI50 (B16-BL6 [2]): 0.018 µM; metabolised at 1 h, 10 µM [3]: 20%; RatioGI50 [4]: 10000 - 30000; RatioGI50 [5]: 10000 - 30000; inhibition in vivo at 7.5 mg/kg (B16-BL6 [6]): 58.4%; RatioGI50 [7]: 10000 - 30000; GI50 (CCRF-CEM): 0.044 µM; GI50 [8]: 0.036 µM; RatioGI50 [9]: 10000 - 30000; GI50 at 72 h [10]: 17.6 µM; GI50 at 72 h [11]: 45.6 µM; metabolised at 1 h, 10 µM [12]: 20%; RatioGI50 [13]: 10000 - 30000; Activity [14]: Non-Toxic; RatioGI50 [15]: 10000 - 30000; inhibition in vivo at 3 mg/kg (B16-BL6 [16]): 16.7%
CCn1ccc2c3c(=O)cc(-c4ccc(F)cc4)[nH]c3ccc21	0.447	0.0698	1.18	0.477	0.293	0.043	1.44	0.34	0.206	0.334	0.0513	3.7	12	Stability [17]: Unstable; Stability [18]: Stable; half-life at 10 µM [19]: 10.6 min; Stability [20]: Stable; Stability [21]: Stable
